Compound activity (PubChem BioAssay)
The list is not random: actives were taken first. Their share in the collection is about 3.5%.
MrgX1 antag: antagonists of human MrgX1 receptor | Q96LB2 | MRGX1-HEK293 calcium flux, Fluo-4, BAM8-22 antagonism; active compounds read low | B-score at 10 µM | 1.3% of 310,000 active | AID 588676;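 active means calcium-response B-score plate-corrected more than 3 library SD below zero, starting fluorescence within 5 deviations, no agonist response on first addition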;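 further: peak minus trough fluorescence over baseline after final BAM8-22 challenge near maximal dose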
Target sequence (Q96LB2 whole entry, looked up): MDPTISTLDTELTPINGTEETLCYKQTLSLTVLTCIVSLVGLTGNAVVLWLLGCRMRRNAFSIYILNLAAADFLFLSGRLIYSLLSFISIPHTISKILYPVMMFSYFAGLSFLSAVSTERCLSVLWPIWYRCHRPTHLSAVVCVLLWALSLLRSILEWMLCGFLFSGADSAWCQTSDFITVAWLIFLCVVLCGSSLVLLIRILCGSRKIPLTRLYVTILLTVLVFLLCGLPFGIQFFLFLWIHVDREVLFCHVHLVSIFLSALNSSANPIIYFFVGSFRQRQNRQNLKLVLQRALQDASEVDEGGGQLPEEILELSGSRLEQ
RGS4 pot: RGS4 potentiation or activation. HEK293 M3R/inducible RGS4, carbachol calcium flux Fluo4; active compounds read low. B-score at 10 µM. 0.92% of 310,000 active. AID 463111;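 active means B-score of the integrated calcium signal more than 4 SD below the library mean, with starting fluorescence not abnormally high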;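 further: negative B-score means reduced calcium response which marks RGS4 activation or potentiation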
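Also added: carbachol at ECmax as muscarinic agonist stimulus; Assay system: HEK293 cells with stable M3R and inducible RGS4; Timing: overnight RGS4 induction, 30 min dye load 37 °C, 20 min compound RT; Measured by: Fluo4-AM (2 µM) calcium-flux fluorescence, kinetic read.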
RGS4 block: inhibitors of human RGS4; B-score at 10 µM; HEK293 M3R/RGS4 inducible, Fluo-4 calcium flux; active compounds read high; triggered by carbachol at its EC20; P49798; 0.45% of 310,000 active;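 active means B-score, a plate-corrected calcium signal, over three deviations above library mean, with baseline fluorescence within five deviations of library mean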;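 further: RGS4 expression induced by doxycycline in cells with stable M3 receptor; B-score is computed from the integrated fluorescence ratio over baseline after carbachol; higher B-score means a larger calcium signal and so more RGS4 inhibition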
Target sequence (P49798 whole entry, looked up): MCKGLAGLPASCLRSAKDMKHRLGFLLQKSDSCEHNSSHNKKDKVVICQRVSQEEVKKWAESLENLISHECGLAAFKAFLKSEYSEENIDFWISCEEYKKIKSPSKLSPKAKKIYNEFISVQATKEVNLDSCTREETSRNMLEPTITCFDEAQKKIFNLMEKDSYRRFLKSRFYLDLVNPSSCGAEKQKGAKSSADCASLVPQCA
MrgX1 ag: activates human MrgX1 receptor signaling; Q96LB2; MrgX1-HEK293 cells, Fluo-4 calcium fluorescence, agonist mode; active compounds read high; B-score at 10 µM; 0.44% of 310,000 active; AID 588627;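 active means calcium response B-score plate-corrected fluorescence ratio at least 3 library SD, with starting fluorescence B-score inside 5 SD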
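Test system: HEK293 cells stably expressing human MrgX1 receptor; Input: fifteen thousand cells per well; Dosing: compound delivered in addition one of three; Schedule: overnight seeding, then 1 h dark dye loading; Technique: Fluo-4 NW calcium fluorescence; Measure: B-scored fluorescence response ratio; Controls: positive and negative controls per plate.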
MrgX1 PAM: human MrgX1 positive allosteric modulation, primary screen | B-score at 10 µM | MrgX1-HEK293, Fluo-4 calcium flux, FDSS; active compounds read high | Q96LB2 | 0.63% of 310,000 active;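 active means plate-corrected calcium response at least 3 library SD above typical, normal starting fluorescence, not activating the receptor alone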;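 further: compound read alongside a low EC10 to EC30 dose of BAM8-22 agonist; peak minus trough fluorescence over baseline measured at the second addition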
RGS4 act valid: confirmation of RGS4 activators; shares compounds with RGS4 pot; HEK293 M3R/RGS4 inducible, carbachol calcium flux Fluo4; inhibition, % at 10 µM; 89% of 1,100 active;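 active means inhibition above 3 SD of the buffer control wells, cut at about 41% in these data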;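 further: signal is the integrated peak-minus-minimum Fluo4 fluorescence over baseline ratio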
RGS4 act ctr: activity in cells without induced RGS4 expression. shares compounds with RGS4 pot. inhibition, % at 10 µM. AID 602283. 82% of 1,100 active. HEK293 M3R non-induced RGS4, Fluo4 calcium flux; after carbachol challenge at its EC90;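 active means inhibition exceeding 3 SD of buffer-only control wells, cut at about 26% in these data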;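 further: percent drop in integrated peak-minus-baseline over baseline Fluo4 ratio after carbachol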
Numbers without * were called inactive.

What do the screens show for `CC(=O)N1CCC(c2c[nH]c3ccccc23)CC1`?
MrgX1 antag: inactive; RGS4 pot: inactive; RGS4 block: inactive; MrgX1 ag: inactive; MrgX1 PAM: inactive

How did c1ccc(CNc2ncnc3sc4c(c23)CCC4)nc1 do in these assays?
MrgX1 antag: inactive; RGS4 pot: inactive; RGS4 block: inactive; MrgX1 ag: inactive; MrgX1 PAM: inactive

What do the screens show for `Cc1ccc(NC(=S)NC2CCSc3ccccc32)cc1C` (stereo not given)?
MrgX1 antag: inactive; RGS4 pot: -8.75*; RGS4 block: inactive; MrgX1 ag: inactive; MrgX1 PAM: inactive; RGS4 act valid: 92.0*; RGS4 act ctr: 92.8*

Results for NC(=O)C1CCN(C2=C(NS(=O)(=O)c3ccccc3)C(=O)c3ccccc3C2=O)CC1 ?
MrgX1 antag: inactive; RGS4 pot: inactive; RGS4 block: inactive; MrgX1 ag: inactive; MrgX1 PAM: inactive

Results for CCOc1cccc(NC(=O)/C(C#N)=C\c2cn(CC(=O)O)c3ccccc23)c1 ?
MrgX1 antag: inactive; RGS4 pot: inactive; RGS4 block: inactive; MrgX1 ag: inactive; MrgX1 PAM: inactive

Results for O=C(c1ccc2nc(-c3ccco3)c(-c3ccco3)nc2c1)N1CCN(c2ccccc2)CC1 ?
MrgX1 antag: inactive; RGS4 pot: -12.7*; RGS4 block: inactive; MrgX1 ag: inactive; MrgX1 PAM: inactive; RGS4 act valid: 91.5*; RGS4 act ctr: 46.3*

How did COc1ccc(CCNC(=O)c2ccc(NC(=O)CC3SC(N4CCCC4)=NC3=O)cc2)cc1 (stereo not given) do in these assays?
MrgX1 antag: inactive; RGS4 pot: inactive; RGS4 block: inactive; MrgX1 ag: inactive; MrgX1 PAM: inactive

Results for C/C(=N\NC(=O)c1ccc(CN2CCc3ccccc3C2)cc1)c1ccccc1O ?
MrgX1 antag: -5.02*; RGS4 pot: -13.7*; RGS4 block: inactive; MrgX1 ag: inactive; MrgX1 PAM: inactive; RGS4 act valid: 94.0*; RGS4 act ctr: 96.3*

How did COC(=O)c1ccc(CSc2nnc(SCc3ccc(C(=O)OC)o3)s2)o1 do in these assays?
MrgX1 antag: inactive; RGS4 pot: inactive; RGS4 block: inactive; MrgX1 ag: inactive; MrgX1 PAM: inactive

Results for Cc1[nH]c2ccccc2c1Cc1n[nH]c(=S)n1C ?
MrgX1 antag: inactive; RGS4 pot: -8.19*; RGS4 block: inactive; MrgX1 ag: inactive; MrgX1 PAM: inactive; RGS4 act valid: 0.0; RGS4 act ctr: 0.0

Results for CCCCCCCCCn1c2c(c(=N)c3c1CCC3)CCCC2 ?
RGS4 pot: -11.3*; RGS4 block: inactive; RGS4 act valid: 92.5*; RGS4 act ctr: 95.3*

Results for O=C(CSc1c2c(nc3ccc(Cl)cc13)CCCC2)NCCCN1CCOCC1 ?
MrgX1 antag: inactive; RGS4 pot: -10.5*; RGS4 block: inactive; MrgX1 ag: inactive; MrgX1 PAM: inactive; RGS4 act valid: 91.5*; RGS4 act ctr: 90.8*

How did Cc1c(NC(=O)C(C)OC(=O)/C=C/c2ccc(OC(F)F)cc2)c(=O)n(-c2ccccc2)n1C (stereo not given) do in these assays?
MrgX1 antag: inactive; RGS4 pot: inactive; RGS4 block: inactive; MrgX1 ag: inactive; MrgX1 PAM: inactive

What do the screens show for `Cc1nc(C)n(C(C)CNC(=O)c2cccc(Br)c2)n1` (stereo not given)?
MrgX1 antag: inactive; RGS4 pot: inactive; RGS4 block: inactive; MrgX1 ag: inactive; MrgX1 PAM: inactive

Results for O=C1CCCN1CCCNCC(=O)N1c2ccccc2Sc2ccccc21 ?
MrgX1 antag: inactive; RGS4 pot: -9.37*; RGS4 block: inactive; MrgX1 ag: inactive; MrgX1 PAM: inactive; RGS4 act valid: 85.0*; RGS4 act ctr: 54.8*

How did Cc1ccccc1Cc1c(C)nc2nc(SCC(=O)NCCCN3CCCC3)nn2c1C do in these assays?
MrgX1 antag: inactive; RGS4 pot: -8.73*; RGS4 block: inactive; MrgX1 ag: inactive; MrgX1 PAM: inactive; RGS4 act valid: 72.5*; RGS4 act ctr: 36.8*

How did CCOC(=O)c1sc2nc(C)nc(NCc3ccc(Cl)cc3)c2c1C do in these assays?
MrgX1 antag: inactive; RGS4 pot: -7.78*; RGS4 block: inactive; MrgX1 ag: inactive; MrgX1 PAM: inactive; RGS4 act valid: 90.5*; RGS4 act ctr: 42.3*

Results for O=C1N/C(=N/O)S/C1=C/c1cccnc1 ?
MrgX1 antag: inactive; RGS4 pot: inactive; RGS4 block: inactive; MrgX1 ag: inactive; MrgX1 PAM: inactive

What do the screens show for `Cc1sc(N(C(=O)CCc2ccccc2)c2ccc(C(=O)O)cc2)nc1-c1ccccc1`?
MrgX1 antag: inactive; RGS4 pot: inactive; RGS4 block: inactive; MrgX1 ag: inactive; MrgX1 PAM: inactive

How did CC1=C(n2nnc([N+](=O)[O-])n2)C(c2cccnc2)C(C#N)=C(N)O1 (stereo not given) do in these assays?
MrgX1 antag: inactive; RGS4 pot: inactive; RGS4 block: inactive; MrgX1 ag: inactive; MrgX1 PAM: inactive

What do the screens show for `CN(C)C(CNC(=O)c1ccc(C2SCCS2)cc1)c1ccccc1` (stereo not given)?
MrgX1 antag: inactive; RGS4 pot: -10*; RGS4 block: inactive; MrgX1 ag: inactive; MrgX1 PAM: inactive; RGS4 act valid: 93.5*; RGS4 act ctr: 80.3*

Results for O=C(Nc1ccc2c(c1)CCCN2C(=O)c1ccccc1)c1ccccc1 ?
MrgX1 antag: inactive; RGS4 pot: -9.03*; RGS4 block: inactive; MrgX1 ag: inactive; MrgX1 PAM: inactive; RGS4 act valid: 62.0*; RGS4 act ctr: 0.0

What do the screens show for `COC(=O)c1ccccc1NC(=O)COc1ccccc1`?
MrgX1 antag: inactive; RGS4 pot: inactive; RGS4 block: inactive; MrgX1 ag: inactive; MrgX1 PAM: inactive

Results for O=C(NC1CCN(Cc2ccccc2)CC1)C1COc2ccccc2O1 (stereo not given) ?
MrgX1 antag: inactive; RGS4 pot: -8.54*; RGS4 block: inactive; MrgX1 ag: inactive; MrgX1 PAM: inactive; RGS4 act valid: 92.5*; RGS4 act ctr: 86.8*

Results for COc1ccc(OC)c(/C=N/NC(=O)CCN2CCN(C(c3ccccc3)c3ccccc3)CC2)c1 ?
MrgX1 antag: inactive; RGS4 pot: -10.8*; RGS4 block: inactive; MrgX1 ag: inactive; MrgX1 PAM: inactive; RGS4 act valid: 92.5*; RGS4 act ctr: 93.8*
